# From ChEMBL document CHEMBL1770116, “Glycoglycerolipid analogues inhibit PKC translocation to the plasma membrane and downstream signaling pathways in PMA-treated fibroblasts and human glioblastoma cells, U87MG” (Eur J Med Chem, 2011)
# Calls of active or inactive are those of the source. The rule behind the calls is not given here.
# Assays:
# [1] = molecular target: T1, Protein kinase C (PKC) (Homo sapiens) (UniProt O94806+P41743+P17252+P05129+Q05655+P05771+Q05513+Q02156+P24723+Q15139+Q04759); test: Inhibition of PKC activation in PMA-treated human fibroblasts assessed as decrease in FAK phosphorylation at 2 uM pretreated for 1 hr followed by 15 mins challenged with PMA by Western blot/densitometric analysis
# In short: (§1)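 Primary human dermal fibroblasts, 5 × 10^5 cells seeded in DMEM/10% FBS; after 24 h, compound (ethanol vehicle) in 10% FBS DMEM for 1 h at 37 °C, then 100 nM PMA for 15 min. Controls received 0.005% ethanol ± PMA. Cells sonicated; 25 µg total lysate run on 10% SDS-PAGE, blotted to PVDF and probed with phospho-specific antibodies; densitometry.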
# [2] = molecular target: T1, Protein kinase C (PKC) (Homo sapiens); test: Inhibition of PKC activation in PMA-treated human fibroblasts assessed as decrease in Raf phosphorylation at 2 uM pretreated for 1 hr followed by 15 mins challenged with PMA by Western blot/densitometric analysis; in short: as §1
# [3] = molecular target: T1, Protein kinase C (PKC) (Homo sapiens); test: Inhibition of PKC activation in PMA-treated human fibroblasts assessed as decrease in MEK phosphorylation at 2 uM pretreated for 1 hr followed by 15 mins challenged with PMA by Western blot/densitometric analysis; in short: as §1
# [4] = molecular target: Protein kinase C (PKC); test: Inhibition of PKC activation in PMA-treated human fibroblasts assessed as inhibition of translocation to plasma membrane cells pretreated for 1 hr followed by 15 mins challenged with PMA by Western blot/densitometric analysis
# In short: (§2)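 Primary human dermal fibroblasts in 10% FBS DMEM, pretreated 1 h at 37 °C with compound (ethanol vehicle, 0.2–2 range), then 100 nM PMA for 15 min. Controls received 0.005% ethanol ± PMA. 10 µg membrane protein on 10% SDS-PAGE/PVDF, probed with anti-PKC; densitometry. IC50 derived from the inhibition curve.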
# [5] = molecular target: T1, Protein kinase C (PKC) (Homo sapiens); test: Inhibition of PKC activation in human U87MG cells assessed as inhibition of translocation to plasma membrane at 2 uM after 24 hrs by Western blot/densitometric analysis; format: cell-based; conditions: U-87MG ATCC
# In short: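 U87MG cells (4 × 10^5) cultured in DMEM high glucose/10% FBS, treated 24 h at 37 °C; controls received 0.005% ethanol. Means ± S.D. of three experiments, Student's t-test.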
# [6] = Antitumor activity against human U87MG cells assessed as reduction in [3H]thymidine incorporation at 2 uM after 48 hrs by beta counting; format: functional, U-87MG ATCC; design: scale not given: the % may be the effect or the level left
# In short: (§3)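 [3H]thymidine incorporation in U87MG cells: 4 × 10^4 cells plated, treated 24 h or 48 h; […] [3H]thymidine added for final 4 h at 37 °C; radioactivity counted in trichloroacetic acid-insoluble material by β-counter. Means ± S.D. of four experiments.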
# [7] = molecular target: T1, Protein kinase C (PKC) (Homo sapiens); test: Inhibition of PKC activation in PMA-treated human fibroblasts assessed as inhibition of translocation to plasma membrane at 0.2 uM pretreated for 1 hr followed by 15 mins challenged with PMA by Western blot/densitometric analysis; in short: as §2
# [8] = Suppression of PKC delta mRNA expression in PMA-treated human fibroblasts at 2 uM pretreated for 1 hr followed by 15 mins challenged with PMA by RT-PCR analysis; format: functional, cell-based; conditions: Fibroblast
# In short: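 Fibroblasts pretreated 1 h, then 100 nM PMA for 15 min. RNA taken for real-time PCR of PKCα and PKCδ with SYBR Green and 0.2 µM primers. Cycling: 95 °C for 3 min, then 40 cycles of 95 °C 10 s / 58 °C 30 s; specificity checked by melting curve. Means ± S.D. of four experiments, Student's t-test.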
# [9] = Antitumor activity against human U87MG cells assessed as reduction in [3H]thymidine incorporation at 2 uM after 24 hrs by beta counting; format: functional, U-87MG ATCC; design: scale not given: the % may be the effect or the level left; in short: as §3
# [10] = system: U-87 MG; test: Inhibition of human U87MG cell migration at 2 uM pretreated for 48 hrs measured after 6 to 30 hrs of scratching by scratch migration assay relative to control; format: functional, cell-based; conditions: U-87MG ATCC
# In short: (§4)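 U87MG cells (8 × 10^4) pretreated 48 h in 10% FBS DMEM, ethanol-only controls. Wound width photographed under phase contrast at 0, 6, 24 and 30 h post-scratch.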
# [11] = molecular target: T1, Protein kinase C (PKC) (Homo sapiens); test: Inhibition of PKC activation in PMA-treated human fibroblasts assessed as decrease in ERK1/2 phosphorylation at 2 uM pretreated for 1 hr followed by 15 mins challenged with PMA by Western blot/densitometric analysis; in short: as §1
# [12] = molecular target: T1, Protein kinase C (PKC) (Homo sapiens); test: Inhibition of PKC activation in PMA-treated human fibroblasts assessed as inhibition of translocation to plasma membrane at 2 uM pretreated for 1 hr followed by 15 mins challenged with PMA by Western blot/densitometric analysis; in short: as §2
# [13] = system: U-87 MG; test: Inhibition of human U87MG cell migration assessed as reduction in wound size at 2 uM pretreated for 48 hrs measured after 30 hrs of scratching by scratch migration assay relative to control; format: functional, U-87MG ATCC; in short: as §4
SMILES,inhibition [5],inhibition [7],inhibition [12],other results
CC(C)CC(=O)OC[C@H]1O[C@@H](OC(CO)CO)[C@H](O)[C@@H](O)[C@H]1O,58%,23%,99%,inhibition [1]: Active; inhibition [2]: Active; inhibition [3]: Active; IC50 [4]: 480 nM; Activity [6]: 30%; Activity [8]: Active; Activity [9]: 25%; inhibition [10]: Active; inhibition [11]: Active; inhibition at 2 µM [13]: 16%
CCCCCCCCCC(=O)OC[C@H]1O[C@@H](OC(CO)CO)[C@H](O)[C@@H](O)[C@H]1O,inactive,,,
CCCCCC(=O)OC[C@H]1O[C@@H](OC(CO)CO)[C@H](O)[C@@H](O)[C@H]1O,,35%,64%,
O=C(CC1CCCCC1)OC[C@H]1O[C@@H](OC(CO)CO)[C@H](O)[C@@H](O)[C@H]1O,,38%,52%,
OCC(CO)O[C@@H]1O[C@H](CO)[C@H](O)[C@H](O)[C@H]1O,,27%,50%,
